RGS4 block: inhibitors of human RGS4. HEK293 M3R/RGS4 inducible, Fluo-4 calcium flux; stronger effect = higher value; triggered by carbachol at its EC20. B-score at 10 µM. 310,000 compounds, 0.45% hits. AID 463165;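 active = B-score, a plate-corrected calcium signal, over three deviations above library mean, with baseline fluorescence within five deviations of library mean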;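 note: RGS4 expression induced by doxycycline in cells with stable M3 receptor; B-score is computed from the integrated fluorescence ratio over baseline after carbachol; higher B-score means a larger calcium signal and so more RGS4 inhibition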
Target sequence (P49798 whole entry, looked up): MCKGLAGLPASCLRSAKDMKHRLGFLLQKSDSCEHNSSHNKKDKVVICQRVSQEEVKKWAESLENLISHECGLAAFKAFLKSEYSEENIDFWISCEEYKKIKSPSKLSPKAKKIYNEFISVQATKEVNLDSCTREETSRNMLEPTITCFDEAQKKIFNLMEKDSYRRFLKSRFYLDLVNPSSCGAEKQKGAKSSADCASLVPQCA
RGS4 act: potentiators or activators of RGS4; HEK293 M3R/inducible RGS4, carbachol calcium flux Fluo4; stronger effect = lower value; B-score at 10 µM; 310,000 compounds, 0.92% hits;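 active = B-score of the integrated calcium signal more than 4 SD below the library mean, with starting fluorescence not abnormally high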;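 note: negative B-score means reduced calcium response which marks RGS4 activation or potentiation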
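Assay system: Inducible-RGS4 HEK293 cells carrying M3 receptor | Schedule: Compound preincubation 20 min at room temperature before agonist | Signal: Kinetic calcium fluorescence imaging with Fluo4-AM dye, 2 µM | Read-out basis: B score from integrated fluorescence ratio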
MrgX1 ag: agonists of human MrgX1 receptor. Q96LB2. MrgX1-HEK293 cells, Fluo-4 calcium fluorescence, agonist mode; stronger effect = higher value. B-score at 10 µM. 310,000 compounds, 0.44% hits. AID 588627;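 active = calcium response B-score plate-corrected fluorescence ratio at least 3 library SD, with starting fluorescence B-score inside 5 SD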
Target sequence (Q96LB2 whole entry, looked up): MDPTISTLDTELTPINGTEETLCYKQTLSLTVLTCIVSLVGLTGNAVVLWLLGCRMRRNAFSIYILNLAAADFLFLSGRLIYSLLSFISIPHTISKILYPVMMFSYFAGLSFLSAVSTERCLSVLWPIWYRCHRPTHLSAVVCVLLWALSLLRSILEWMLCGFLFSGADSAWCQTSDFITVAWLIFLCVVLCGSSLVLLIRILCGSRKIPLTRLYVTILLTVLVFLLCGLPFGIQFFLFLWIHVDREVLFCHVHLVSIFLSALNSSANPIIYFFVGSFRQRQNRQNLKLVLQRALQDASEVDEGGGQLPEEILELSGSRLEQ
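System: HEK293 cells stably expressing human MrgX1 receptor; Dosing: test compound in the initial addition of three; Schedule: overnight plating, then 30 min 37 °C plus 30 min room-temperature dye loading; Detection: kinetic calcium dye fluorescence, Fluo-4 NW; Controls: per-plate positive and negative controls for Z′ factor.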
MrgX1 antagonist: blocks BAM8-22 activation of human MrgX1 receptor; MRGX1-HEK293 calcium flux, Fluo-4, BAM8-22 antagonism; stronger effect = lower value; B-score at 10 µM; 310,000 compounds, 1.3% hits; AID 588676;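 active = calcium-response B-score plate-corrected more than 3 library SD below zero, starting fluorescence within 5 deviations, no agonist response on first addition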;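 note: peak minus trough fluorescence over baseline after final BAM8-22 challenge near maximal dose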
MrgX1 PAM: allosterically activates human MrgX1 receptor signaling | Q96LB2 | MrgX1-HEK293, Fluo-4 calcium flux, FDSS; stronger effect = higher value | B-score at 10 µM | 310,000 compounds, 0.63% hits;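 active = plate-corrected calcium response at least 3 library SD above typical, normal starting fluorescence, not activating the receptor alone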;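 note: compound read alongside a low EC10 to EC30 dose of BAM8-22 agonist; peak minus trough fluorescence over baseline measured at the second addition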
MrgX1 PAM conf: confirmation of human MrgX1 receptor positive allosteric modulators. shares compounds with MrgX1 PAM. activation (ratio percentage), % at 10 µM. MrgX1-HEK293, Fluo-4 calcium fluorescence, FDSS. 1,200 compounds, 13% hits. AID 602413;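 active = ratio at least 3 SD above the weak peptide control, stable starting fluorescence, no direct agonism earlier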;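 note: compound followed by low BAM8-22 agonist challenge near EC20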
HEK293 Ca flux: counter-screen for MrgX1 antagonists: effect in parental HEK293 cells. fluorescence ratio F(max-min)/F0 at 10 µM. shares compounds with MrgX1 antagonist. AID 624111. 4,000 compounds, 2% hits. Fluo-4 calcium fluorescence, FDSS;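 active = duplicate-averaged calcium fluorescence ratio at least three times the standard deviation of buffer wells, a nonspecific response in parental cells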
HEK293 Ca counter: activity in parental HEK293 cells without MrgX1; shares compounds with MrgX1 antagonist; parental HEK293 calcium flux, Fluo-4 fluorescence ratio; stronger effect = higher value; fluorescence ratio F(max-min)/F0 at 10 µM; 4,000 compounds, 0.4% hits;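 active = calcium fluorescence ratio, averaged over duplicates, at least 3 SD of the buffer-well ratio, meaning a nonspecific response in receptor-free cells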;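 note: untransfected parental HEK293 lacking MrgX1 used as counterscreen for MrgX1 allosteric activators; fluorescence change taken during the second addition on a kinetic imager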
HEK293 Ca cntr2: MrgX1 activator counter-screen hit in parental HEK293 cells; shares compounds with MrgX1 antagonist; Fluo-4 calcium fluorescence (FDSS); stronger effect = higher value; fluorescence ratio F(max-min)/F0 at 10 µM; 4,000 compounds, 8.7% hits; AID 624115;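 active = calcium fluorescence ratio at least three times the spread of buffer wells, meaning a non-specific response in parental cells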
The depositor's hits bear a star; i = inactive; . = no result given. Only some compounds are listed: those with a hit (about 3.5% of all), similar ones and a draw of the others.

SMILES | RGS4 block | RGS4 act | MrgX1 ag | MrgX1 antagonist | MrgX1 PAM | MrgX1 PAM conf | HEK293 Ca flux | HEK293 Ca counter | HEK293 Ca cntr2
NC(=O)C1CCN(C(=O)CCC(=O)c2ccc(Br)cc2)CC1 | i | i | i | i | 8.67* | i | i | i | i
CC(NC(=O)/C(C#N)=C/c1ccco1)c1ccccc1 (configuration not stated) | i | i | i | i | i | . | . | . | .
CS(=O)(=O)c1ccc2nc(NC(=O)C3COc4ccccc4O3)sc2c1 (configuration not stated) | i | i | i | i | 6.63* | i | i | i | i
CN1CCN(C(=S)C(=O)Nc2ccc(Br)cc2)CC1 | i | i | i | i | 11* | i | i | i | i
COc1cc(C2NC(=O)NC(O)(C(F)(F)F)C2C(=O)c2ccc(Cl)cc2)ccc1O (configuration not stated) | . | . | i | i | i | . | . | . | .
COc1ccc(-c2cc(-c3ccc(O)cc3)nc(N)c2C#N)cc1OC | i | i | i | i | i | . | . | . | .
COc1ccc(CC(=O)N2CCC(c3ccccc3)C2)cc1 (configuration not stated) | i | i | i | i | 7.99* | i | i | i | i
Cc1nnc(-c2cnn(-c3ccccc3)c2N)n1Cc1ccncc1 | i | i | i | i | i | . | . | . | .
O=C(CSc1nc2ccccc2[nH]1)Nc1ccc(F)cc1 | i | i | i | i | i | . | . | . | .
COc1ccc(-c2csc(NC(=O)C3CSC4(C)CCC(=O)N34)n2)cc1OC (configuration not stated) | i | i | i | i | 10.8* | 9.1%* | i | i | i
O=C(CSc1nnc2ccccn12)Nc1ccc2c(c1)OCCO2 | i | i | i | i | i | . | . | . | .
COc1ccc(NC(=O)C(Cc2ccccc2)NC(=O)c2ccco2)cc1OC (configuration not stated) | i | i | i | i | i | . | . | . | .
Cc1ccc(-c2[nH]c3ccccc3c2SCCN)cc1 | i | i | i | i | i | . | . | . | .
COC(=O)Cc1cc(=O)n(-c2nc3ccccc3[nH]2)[nH]1 | i | i | i | i | 15.1* | i | i | i | i
COc1ccc(CCNS(=O)(=O)c2ccc3c(c2)NC(=O)CO3)cc1OC | i | i | i | i | 32.7* | i | i | i | i
CCN(CCN(C)C)C(=O)c1ccc2c(c1NCCO)C(=O)c1ccccc1C2=O | i | i | i | i | i | . | . | . | .
O=C(CSc1nc2ccccc2[nH]1)NCc1ccc(F)cc1 | i | i | i | i | 9.48* | i | i | i | i
O=C1C(=O)N(CCN2CCOCC2)C(c2ccncc2)/C1=C(/O)c1ccc2c(c1)OCO2 (configuration not stated) | i | i | i | i | 7.68* | i | i | i | i
Cn1c(=O)c2c(nc(CN3CCc4ccccc4C3)n2Cc2ccccc2F)n(C)c1=O | i | i | i | i | 24.5* | 38.0%* | i | i | i
Cn1ncc2c(N3CCN(c4ccccc4F)CC3)ncnc21 | i | i | i | i | i | . | . | . | .
COc1ccc(C2C=C(C34CC5CC(CC(C5)C3)C4)NC(=S)N2)cc1 (configuration not stated) | i | i | i | i | i | . | . | . | .
O=C(O)C1C2CCC(O2)C1C(=O)Nc1ccc(F)c(Cl)c1 (configuration not stated) | i | i | i | i | i | . | . | . | .
Cc1ccsc1C(=O)N1CCC(CO)(Cc2ccccc2)CC1 | i | i | i | i | i | . | . | . | .
Cc1cccc(OCC(=O)Nc2cc(S(=O)(=O)N3CCCCC3)ccc2N2CCN(C)CC2)c1 | i | i | i | i | 16.4* | i | i | i | i
Cc1cc(C)c(S(=O)(=O)c2ccccc2C(C)C)c(=O)[nH]1 | i | i | i | i | i | . | . | . | .
SMILES | RGS4 block | RGS4 act | MrgX1 ag | MrgX1 antagonist | MrgX1 PAM | MrgX1 PAM conf | HEK293 Ca flux | HEK293 Ca counter | HEK293 Ca cntr2
Cc1cccc(OCC(=O)Nc2ccccc2N2CCCC2)c1C | i | i | i | i | 26.2* | 25.2%* | i | i | i
O=C(NCc1n[nH]c(=S)n1-c1cccc(C(F)(F)F)c1)c1ccc(S(=O)(=O)N2CCCCC2)cc1 | i | i | i | i | i | . | . | . | .
COc1ccc(C(CC(=O)c2ccc(C)cc2)C(C#N)C#N)cc1OC (configuration not stated) | i | i | i | i | i | . | . | . | .
O=C(Nc1ccc(Cl)c(Cl)c1)c1ccccc1 | . | . | i | i | 7.99* | i | i | i | i
CCOC(=O)C1CCCN(C(=O)c2cc3cc(F)ccc3[nH]2)C1 (configuration not stated) | i | i | i | i | 7.92* | i | i | i | i
COc1ccc(OC)c(N(CC(=O)N2CCN(c3cc(Cl)ccc3C)CC2)S(C)(=O)=O)c1 | i | i | i | i | 28.7* | 93.1%* | i | i | 54.4*
COc1ccc(CCNC(=O)CCc2ccccc2)cc1OC | i | i | i | i | 7.47* | i | i | i | i
CNc1nc2[nH]c(=O)c3c(c2s1)OC(N)=C(C#N)C3c1cccc(F)c1 (configuration not stated) | i | i | i | i | 17.4* | i | i | i | i
CCCn1c(-c2ccc(F)cc2)n[nH]c1=S | i | i | i | i | i | . | . | . | .
COc1ccc(C2NC(=O)NC(c3ccccc3)=C2c2nc3ccccc3s2)cc1 (configuration not stated) | i | i | i | i | i | . | . | . | .
N/C(Cc1ccc(Cl)c(Cl)c1)=N\OC(=O)c1ccc(Br)o1 | i | i | i | i | i | . | . | . | .
Cc1ccc(-c2cc3onc(-c4ccccc4)c3c(=O)n2C)cc1 | . | . | i | i | 20.7* | i | i | i | i
Cc1ccc(OCC(=O)Nc2ccccc2N2CCOCC2)c(C)c1 | i | i | i | i | 9.91* | i | i | i | i
